H69AR growth 86K – blocks growth of human H69AR lung tumor cells | 85,000 compounds, 6% hits | viability, % at 10 µM | H69AR lung tumor viability, ATP luminescence, 72 h; hits give low values;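 active means viability at or below 40%; inactive means viability above 40%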;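 further: multidrug resistant small cell line overexpressing MRP-1 efflux transporter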
HCT116 PTEN-null – suppresses growth of cells with PTEN deletion; HCT116 PTEN-null viability, CellTiter-Glo, 60 h; hits give low values; viability, % at 10 µM; 140,000 compounds, 1.2% hits; AID 827;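 active means viability at or below a set limit, 4 SD under the median of all tested compounds, cut at about 3.7% in these data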;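 further: PTEN knockout HCT116 line with beta catenin targeted HCT116 as companion control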
Lung fibro prol – blocks proliferation of human lung fibroblasts; LL 47 human lung fibroblast viability, ATP luminescence; hits give low values; 85,000 compounds, 1.1% hits; viability, % at 10 µM;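 active means viability at or below 50% in the single dose screen; inactive means viability above 50%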;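 further: compound exposure lasted 72 h before the ATP readout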
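Material: human lung fibroblast line LL 47, low passage; Evaluation: viability percentage against median untreated-cell control; Buffer or medium: 15% FBS in IMEM; Incubation: 72 h compound exposure at 37 °C after overnight plating; Dosing: 0.1% DMSO in all compound wells; Measured by: CellTiter-Glo luminescence.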
bCat KO growth – beta-catenin-lacking colon tumor cell growth suppression | 140,000 compounds, 1.5% hits | AID 818 | viability, % at 10 µM | HCT116 beta-catenin knockout viability, CellTiter-Glo, 60 h; hits give low values;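 active means viability at or under a set limit, the compound median less 4 SD, cut at about 6% in these data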
HUVEC inhibit – human endothelial cell proliferation inhibition. HUVEC proliferation, CellTiter-Glo luminescence, 72 h; hits give low values. viability, % at 10 µM (by protocol). 86,000 compounds, 1.1% hits;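 active means viability at or below 30%; inactive means viability above 30%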
Each line names hits and unclear results; the compound was inactive in the other large screens. The sample as a whole holds a higher share of hits than the screen did.

CCN(CC)CCN1C(=O)c2oc3ccccc3c(=O)c2C1c1cccc(Br)c1 (configuration not stated)	H69AR growth 86K 37
O=C(OCC#CCSc1nnc(-c2cccc3ccccc23)o1)c1ccco1	H69AR growth 86K 30
COc1cccc(CN2C(=O)C3(C(C#N)=C(N)OC4=C3C(=O)CCC4)c3ccccc32)c1 (configuration not stated)	H69AR growth 86K 19, Lung fibro prol 20, HUVEC inhibit 4.0
Cn1cccc1C(=O)Nc1nc(-c2ccccn2)cs1	H69AR growth 86K 35
COC(=O)CCC(=O)c1oc2ccccc2c1N	none
CCN(CC)S(=O)(=O)c1ccc2[nH]cc(C(=O)NCCC3=CCCCC3)c(=O)c2c1	H69AR growth 86K 8.5
Cc1onc(-c2c(F)cccc2Cl)c1C(=O)Nc1cccc2nsnc12	none
CCC(C)/C(C)=N/NC(=O)c1ccc(COc2ccc(Cl)c(C)c2)cc1 (configuration not stated)	none (no result: H69AR growth 86K, Lung fibro prol, HUVEC inhibit)
CN(C)S(=O)(=O)c1cccc(N=c2scc(-c3ccc4c(c3)NC(=O)CO4)n2CC2CCCO2)c1 (configuration not stated)	H69AR growth 86K 34
CCOC(=O)c1c(C)oc2c(F)c(F)c(F)c(F)c2c1=O	HUVEC inhibit 8.7 (no result: H69AR growth 86K)
COc1ccc(OCC(=O)N2N=C(C(F)F)CC2(O)C(F)F)cc1 (configuration not stated)	none (no result: H69AR growth 86K, Lung fibro prol, HUVEC inhibit)
COCCn1c(SCC(=O)Nc2ccc(Cl)cn2)nc2ccccc21	none
Cc1cc(=O)[nH]c(-n2[nH]c3c(c2=O)CCCC3)n1	none (no result: H69AR growth 86K, Lung fibro prol, HUVEC inhibit)
Cc1ccc(C(=O)n2c3ccccc3c3ccccc32)cc1	H69AR growth 86K 18, Lung fibro prol 46
CCOc1cccc(-c2nnc3sc(-c4ccc(C)cc4)nn23)c1	H69AR growth 86K 19 (no result: HCT116 PTEN-null, bCat KO growth)
COC(=O)c1ccc(/C(O)=C(\C#N)c2nc3ccccc3s2)cc1	H69AR growth 86K 32
CC(C)(Oc1ccc(Cl)cc1)C(=O)N/N=C/c1cn[nH]c1-c1ccccc1	none (no result: H69AR growth 86K, Lung fibro prol, HUVEC inhibit)
CCOC(=O)c1c(CN2CCCCC2)n(C)c2cc(Br)c(O)cc12	none
CCOC(=O)C(NC(=O)NCc1ccccc1OC)(OCC)C(F)(F)F (configuration not stated)	none (no result: H69AR growth 86K, Lung fibro prol, HUVEC inhibit)
CCOc1cccc(NC(=O)C2CC(=O)N(C)C(=Nc3cccc(F)c3)S2)c1 (configuration not stated)	none (no result: H69AR growth 86K, Lung fibro prol, HUVEC inhibit)
Cn1c(-c2c(N)n(CCCc3ccccc3)c3nc4ccccc4nc23)nc2ccccc21	H69AR growth 86K 23
CC(C)OCCCNC(=O)c1c(N)n(/N=C/c2ccccn2)c2nc3ccccc3nc12	H69AR growth 86K 23
COc1ccc(N(C(=O)CCl)C(C(=O)NC2CCCCC2)c2cccnc2)cc1 (configuration not stated)	HCT116 PTEN-null 2.5, bCat KO growth 2.8 (no result: H69AR growth 86K, Lung fibro prol, HUVEC inhibit)
CCCOc1c(OC)cccc1C1CC(=O)Nc2cc(OC)c(OC)c(OC)c21 (configuration not stated)	none
COc1ccccc1NS(=O)(=O)c1ccc(Cl)c(NC(=O)C(C)N2C(=O)c3ccccc3C2=O)c1 (configuration not stated)	none (no result: H69AR growth 86K, Lung fibro prol, HUVEC inhibit)
Cc1cccc(C)c1NC(=S)NC(C)CCc1ccccc1 (configuration not stated)	none (no result: H69AR growth 86K, Lung fibro prol, HUVEC inhibit)
O=C(NC1CCCCC1)C(c1cccnc1)N(C(=O)CCl)c1ccccc1Cl (configuration not stated)	none (no result: H69AR growth 86K, Lung fibro prol, HUVEC inhibit)
O=C(c1ccc(Cl)cc1)[C@@H]1[C@@H]2C(=O)N(c3cccc4ccccc34)C(=O)[C@@H]2C2c3ccccc3C=NN21 (some centres not stated)	none (no result: H69AR growth 86K, Lung fibro prol, HUVEC inhibit)
COCCn1c(C)cc(C(=O)CSc2nc3ccccc3s2)c1C	none (no result: H69AR growth 86K, Lung fibro prol, HUVEC inhibit)
Cc1ccc(S(=O)(=O)NCCC(=O)Nc2ccc(Cl)c(Cl)c2)cc1	none (no result: H69AR growth 86K, Lung fibro prol, HUVEC inhibit)
Brc1cc2c(cc1/C=N/Nc1nc(N3CCOCC3)nc(N3CCOCC3)n1)OCO2	none (no result: H69AR growth 86K, Lung fibro prol, HUVEC inhibit)
COc1c(Br)cc(Br)cc1/C=N/n1c(C)nnc1C	H69AR growth 86K 25
CC1CCN(S(=O)(=O)c2ccc3c(c2)oc(=O)n3CC(=O)N2CCc3ccccc3C2)CC1	H69AR growth 86K 18
C/C(=N\NC(=O)C(C)n1nc(C)c([N+](=O)[O-])c1C)c1ccccc1O (configuration not stated)	bCat KO growth 6.1 (no result: H69AR growth 86K, Lung fibro prol, HUVEC inhibit)
N#CCCSc1nc(N2CCOCC2)c2c(c1C#N)CCCC2	H69AR growth 86K 38
COC(=O)Cn1ncc(N2C3CC(CC(C)(C)C3)C2C)c(Cl)c1=O (configuration not stated)	none (no result: H69AR growth 86K, Lung fibro prol, HUVEC inhibit)
CC(C(=O)Nc1ccccc1Oc1ccccc1)c1ccccc1 (configuration not stated)	none (no result: H69AR growth 86K, Lung fibro prol, HUVEC inhibit)
COc1ccc2nc3c(cc2c1)c(NC(=O)c1cccs1)nn3CC(C)C	H69AR growth 86K 35
O=C(c1cn(-c2ccccc2)nc1-c1ccc(Br)cc1)N1CCOCC1	none (no result: H69AR growth 86K, Lung fibro prol, HUVEC inhibit)
COc1ccc(-c2nc(C#N)c(NCCCn3ccnc3)o2)cc1OC	none
N#CC1=C(N)Oc2cc(N)ccc2C1c1cccnc1 (configuration not stated)	none (no result: H69AR growth 86K, Lung fibro prol, HUVEC inhibit)
Cc1nc(NC(=O)c2ccc(Cl)cc2)sc1-c1csc(Nc2cccc(F)c2)n1	none (no result: H69AR growth 86K, Lung fibro prol, HUVEC inhibit)
COc1ccc(C(=O)CSc2nnc(NC(=O)C3CC(=O)N(c4ccccc4)C3)s2)cc1 (configuration not stated)	none (no result: H69AR growth 86K, Lung fibro prol, HUVEC inhibit)
